The list is not random: actives were taken first. Their share in the collection is about 3%.
SIRT5 inh: sirtuin-5 (human) deacylase inhibition. Q9NXA8. inhibition, % at 15 µM. hit rate 1.1% among 330,000. Purified SirT5, succinyl-peptide AMC, trypsin-coupled fluorescence; in the data active = inhibition above about 15%
Target sequence (Q9NXA8 whole entry, looked up): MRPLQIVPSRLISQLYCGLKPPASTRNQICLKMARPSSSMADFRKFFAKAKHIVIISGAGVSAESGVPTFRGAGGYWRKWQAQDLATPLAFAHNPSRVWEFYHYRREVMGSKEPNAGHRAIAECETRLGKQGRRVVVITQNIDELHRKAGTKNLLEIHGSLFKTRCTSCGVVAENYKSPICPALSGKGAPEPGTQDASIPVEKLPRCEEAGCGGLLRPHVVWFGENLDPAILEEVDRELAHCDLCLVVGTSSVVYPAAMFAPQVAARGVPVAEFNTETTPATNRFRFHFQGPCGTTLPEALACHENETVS
S100A4 inh HTS: inhibitors of human S100A4 binding to myosin IIA peptide; inhibition, % at 10.7 µM; P26447; S100A4/TAMRA-MyoIIA peptide fluorescence polarization; hit rate 0.14% among 360,000;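 active = mean inhibition of at least 70% across replicates, with every replicate also reaching that level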
Target sequence (P26447 whole entry, looked up): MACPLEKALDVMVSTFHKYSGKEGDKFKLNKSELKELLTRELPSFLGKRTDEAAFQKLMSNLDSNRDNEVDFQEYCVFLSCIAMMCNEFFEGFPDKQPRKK
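Material: S100A4 monomer protein | Medium: HEPES pH 7.2 with CaCl2, KCl, NaCl, DTT, Triton | Reagent: Labelled myosin peptide probe, 5 nM | Doses: One dose per compound | Times: 5 min incubation before reading | Benchmarks: Neutral control DMSO, positive control TFP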
C2C12 statin: suppressors of simvastatin-induced myotoxicity in C2C12 myotubes. ATP luminescence, 48 h; scaled: DMSO 0, geranylgeraniol control 100. rescue of ATP level, % at 7.49 µM. hit rate 0.78% among 330,000. AID 602340;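 active = mean ATP rescue above about 67%, or every replicate alone reaching that limit, limit read from the data, passing the limit was not always enough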;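 note: myotubes were challenged with 10 µM simvastatin during compound exposure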
Cneo AK release: Cryptococcus neoformans lysis via adenylate kinase release. C. neoformans lysis, adenylate kinase release luminescence, 4 h; normalised: neutral wells 0, clomiphene wells 100. lysis activity, % at 15 µM. hit rate 0.2% among 360,000. AID 651654;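 active = mean lysis activity across replicates of at least 80%, whatever share of replicates individually reach that level; inactive = mean lysis activity below 80%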
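Test system: log-phase Cryptococcus neoformans yeast cells. Input: 5 × 10^6 yeast cells/mL. Medium: fresh YPD growth medium. Doses: single dose. Incubation: static 4 h at 37 °C with compound, 1 h detection. Measured by: luminescent adenylate kinase detection reagent. Read-out: signal increase indicating cell lysis. Benchmarks: Clomiphene.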
Ecoli rRNA inh: inhibits bacterial ribosomal RNA function over humanized ribosomes. hit rate 1.6% among 350,000. GFP signal change (wild-type ribosome), % (test concentration not listed). AID 720706. E. coli WT GFP vs humanized-ribosome RFP mutants, fluorescence, 24 h; stronger effect = lower value; DMSO median 0, no signal -100;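 active = significant combined selectivity score with lowered wild-type GFP, culture density cut under 30%, mutant RFP and density less affected; inactive = any of these conditions unmet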
PGC1a acetyl inh: lowers PGC1a acetylation signal in U2OS cells | inhibition, % at 15.6 µM | AlphaScreen anti-acetyl-lysine; with virally co-expressed GCN5 acetyltransferase | hit rate 0.17% among 350,000;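 active = every replicate shows inhibition of at least 40%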;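 note: 0% = neutral control wells and 100% = positive control wells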
* hit, by the source's call; nt = not tested or not shown.

SMILES | SIRT5 inh | S100A4 inh HTS | C2C12 statin | Cneo AK release | Ecoli rRNA inh | PGC1a acetyl inh
NC(=O)c1cc([N+](=O)[O-])ccc1Nc1ccccc1 | -1 | -4 | 16 | -4 | 12 | nt
C[C@@H]1CN([C@H](C)CO)C(=O)c2cc(C#Cc3ccccc3)cnc2O[C@@H]1CN(C)C(=O)c1ccccc1F | 1 | 74* | -1 | 24 | 2 | 28
CC(=O)N(C)C[C@H]1Oc2ncc(C3=CCCC3)cc2C(=O)N([C@H](C)CO)C[C@H]1C | 34* | -7 | -10 | -1 | 0 | 6
COc1ccc(C(=O)N(c2ccccc2)c2nccc3ccccc23)cc1OC | nt | 1 | 7 | 1 | -19* | -9
Cc1ccc(OCC(=O)Nn2c(C)nc3ccccc3c2=O)c(C(C)C)c1 | -1 | 3 | -12 | -3 | -22* | 0
C[C@H]1CN([C@@H](C)CO)C(=O)c2c(c3ccccc3n2C)-c2ccccc2CO[C@H]1CN(C)S(=O)(=O)c1ccc(Cl)cc1 | 13 | 26 | 40 | -1 | 4 | 2
O=c1[nH][nH]c2c([N+](=O)[O-])ccc(F)c12 | nt | -1 | nt | nt | 1 | nt
O=C(NNC(=O)c1cc2cc(OC(F)(F)F)ccc2[nH]1)c1cccc(C(F)(F)F)c1 | -1 | -16 | -15 | nt | -21* | nt
O=C(Nc1ccccc1Cl)NC1(C(=O)N2CCCC2)CCCCC1 | nt | nt | 13 | -1 | nt | -13
COc1ccc(CC(=O)Nc2ccc(S(=O)(=O)N3CCN(C)CC3)cc2)cc1 | 18* | -11 | -7 | 0 | 8 | -4
C=CCNC(=O)c1cccn1-c1ccsc1C(=O)OC | nt | nt | 91* | 3 | nt | 5
CC=Cc1ccc2n(c1=O)C[C@H]1[C@H](CO)[C@@H](C(=O)NCc3ccc(F)cc3)N(Cc3cncnc3)[C@@H]21 (mixture of isomers) | 5 | 0 | -15 | 1 | -3 | nt
CCCCN(CCCC)c1nn[nH]n1 | -2 | -28 | 96* | 4 | -2 | 4
CNC(=S)N1CCc2cc(OC)c(OC)cc2C1COc1ccc(F)cc1 (stereo not drawn) | -2 | 1 | nt | nt | -4 | -16
[N-]=[N+]=NCCCNC(=O)Nc1ccccc1 | 7 | 4 | nt | -2 | nt | 6
COC(=O)c1ccccc1NC(=O)C12CC3CC(C1)CC(n1cnc(Cl)n1)(C3)C2 | nt | nt | 1 | -1 | nt | -12
O=C(N[C@H]1CC[C@H](CCn2cc(Cc3ccccc3)nn2)O[C@@H]1CO)c1cnccn1 | -4 | 0 | -2 | 2 | 1 | 1
Cc1ccc(S(=O)(=O)Nc2ccccc2F)cc1C(=O)OC(C)C(=O)N1CCOCC1 (stereo not drawn) | -6 | 75* | 4 | nt | 3 | nt
COc1ccc(NC(=O)Nc2ccc3c(c2)[C@@H]2C[C@@H](CC(=O)N4CCOCC4)O[C@@H](CO)[C@@H]2O3)cc1 | nt | nt | 7 | 55 | 0 | 1
COc1ccc(OCC(O)CN(CC(O)COc2ccc(OC)cc2)c2cccc(O)c2)cc1 (stereo not drawn) | -1 | -2 | 9 | -1 | -30* | -4
CCCN1[C@@H]2c3ccc(-c4cccc(OC)c4)c(=O)n3C[C@@H]2[C@@H](CO)[C@@H]1C(=O)OC | 16* | -1 | 17 | 2 | -4 | -4
CN(C)/C=N/c1nc2ccc3c(c2s1)CCCC3 | -2 | 9 | 19 | -1 | -26* | 1
CCC(NC(=O)NCc1ccccc1)(C(F)(F)F)C(F)(F)F | 30* | 2 | nt | nt | 3 | nt
Cc1ccc(-n2c(C3CC3c3ccc(Cl)cc3)n[nH]c2=S)cc1 (stereo not drawn) | -1 | 3 | 60 | 5 | -33* | 2
COCC(=O)N1C[C@H]2CON(C)[C@H]2C[C@H]1c1cccc(-c2ccccc2OC)c1 | -3 | -1 | 4 | -4 | 19 | 11
SMILES | SIRT5 inh | S100A4 inh HTS | C2C12 statin | Cneo AK release | Ecoli rRNA inh | PGC1a acetyl inh
NC(=O)c1cc(C(=O)c2ccc(Cl)cc2)c[nH]1 | -8 | 1 | nt | nt | -23* | 32
C[C@@H]1CCCCO[C@H](CN(C)C(=O)Nc2cccc3ccccc23)[C@@H](C)CN([C@@H](C)CO)C(=O)c2cc(NS(=O)(=O)c3ccccc3)ccc2O1 | 15* | 5 | nt | nt | 0 | -10
C[C@@H]1CN([C@H](C)CO)C(=O)c2cc(C#Cc3ccccc3F)cnc2O[C@H]1CN(C)C | 1 | -15 | 28 | 1 | 5 | -7
Cc1cccc(Nc2nc(-c3cccs3)cs2)n1 | nt | nt | 11 | -19 | nt | -6
Cc1ccc(-c2nnc(NC(=O)c3ccco3)o2)c(C)c1 | -2 | -3 | -3 | -9 | -24* | nt
O=C(C[C@@H]1CC[C@@H]2[C@H](COC[C@H](O)CN2C(=O)c2cc(Cl)cc(Cl)c2)O1)N1CCc2ccccc2C1 | nt | nt | 91* | 2 | 1 | -9
CO[C@H]1CN(C)C(=O)c2ccc(NC(=O)c3ccccc3F)cc2OC[C@@H](C)NC[C@H]1C | 3 | -7 | 0 | 1 | 1 | -1
Nc1nc(SCC(=O)Nc2ccc(Cl)cc2)[nH]c(=O)c1-c1ccccc1 | 1 | -5 | 122* | 1 | -3 | 3
O=[N+]([O-])c1ccc(N2CCCC2)cc1N1CCCC1 | nt | nt | 12 | 3 | nt | 2
CCOC(=O)c1ccc(-n2c(N)c(C(=O)NCc3ccco3)sc2=S)cc1 | 1 | -2 | 18 | -5 | -26* | -1
C[C@H](NC(=O)C[C@@H]1C[C@@H]2c3cc(NC(=O)Nc4ccc(C(F)(F)F)cc4)ccc3O[C@@H]2[C@@H](CO)O1)c1ccccc1 | nt | 85* | 1 | 1 | -3 | 8
COc1ccc(C(=O)CCS(=O)(=O)c2ccc(C)cc2)cc1 | -3 | 2 | -3 | -1 | -1 | nt
C[C@@H]1CN([C@@H](C)CO)C(=O)c2cc(NS(=O)(=O)c3cn(C)cn3)ccc2O[C@@H](C)CCCCO[C@@H]1CN(C)Cc1ccc(C(F)(F)F)cc1 | 15* | -2 | nt | 96* | -1 | -2
COc1ccc(NC(=O)N[C@H]2C=C[C@H](CC(=O)NC3CCCCC3)O[C@@H]2CO)cc1 | 0 | -3 | 6 | 0 | nt | 3
Cc1cc(-c2ccc(C)c(S(=O)(=O)NCC3CCN(Cc4cccc(F)c4)CC3)c2)on1 | 1 | 1 | -15 | 53 | -21 | -19
CCC(=O)N1CCCCN2[C@H](CO)[C@@H](c3ccc(C#Cc4ccccc4)cc3)[C@H]2C1 | -3 | -27 | nt | 2 | -59 | -1

Source: PubChem (Broad Institute)
